# E-sel inducer: E-selectin induction in HUVECs, primary screen, imaging, HUVEC, immunofluorescence imaging, single point; activation, % at 7.58 µM; normalized: neutral wells 0, TNF-alpha wells 100; 0.37% of 260,000 active;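 active = mean E-selectin-positive cell signal at least 10% of the positive control, reached in at least 60% of replicates, without over 20% cell loss; inconclusive = no rule given, readout overlaps actives, possibly toxicity-flagged; inactive = the rest, including those meeting only one limit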
# Target sequence (P16581 whole entry, looked up): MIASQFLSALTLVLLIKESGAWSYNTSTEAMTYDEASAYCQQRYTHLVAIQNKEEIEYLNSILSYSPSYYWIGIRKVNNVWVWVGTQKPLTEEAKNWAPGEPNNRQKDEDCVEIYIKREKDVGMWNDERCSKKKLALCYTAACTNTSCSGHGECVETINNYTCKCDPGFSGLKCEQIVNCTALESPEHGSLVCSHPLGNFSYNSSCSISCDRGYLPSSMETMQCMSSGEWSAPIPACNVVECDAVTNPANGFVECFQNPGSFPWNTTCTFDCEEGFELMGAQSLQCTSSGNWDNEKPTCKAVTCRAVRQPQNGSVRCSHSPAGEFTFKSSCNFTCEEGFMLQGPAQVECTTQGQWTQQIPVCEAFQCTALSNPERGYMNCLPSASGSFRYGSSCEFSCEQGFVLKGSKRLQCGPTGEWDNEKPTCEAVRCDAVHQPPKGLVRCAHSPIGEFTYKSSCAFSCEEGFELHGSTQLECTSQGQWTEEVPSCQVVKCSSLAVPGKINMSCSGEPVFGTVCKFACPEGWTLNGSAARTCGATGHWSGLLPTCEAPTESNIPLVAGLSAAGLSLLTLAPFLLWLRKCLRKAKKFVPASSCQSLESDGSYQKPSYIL
#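 Material: HUVEC primary endothelial cells; Amount: 3,000 cells per well; Dosing: single concentration; Medium: EGM-2 growth medium on 0.1% gelatin-coated wells; Read-out basis: percent E-selectin-positive cells; Signal: immunofluorescence imaging; Control set: TNF-alpha, DMSO.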
# SIRT5 inh: SIRT5 desuccinylase inhibitors, primary screen, biochemical, fluorescence imaging, single point, set 5 | NAD-dependent protein deacylase sirtuin-5, mitochondrial (Homo sapiens), Q9NXA8 | Purified SirT5, succinyl-peptide AMC, trypsin-coupled fluorescence | inhibition, % at 15 µM | 1.1% of 330,000 active; in the data active = inhibition above about 15%; inconclusive = no clear call, values can overlap the other calls
# DENV2 CPE rescue: inhibitors of DENV2 cytopathic effect, primary screen, cell-based, plate reader, single concentration; 1.7% of 350,000 active; CPE inhibition, % at 9.99 µM; DENV2-infected cells, cytopathic effect rescue; in the data active = CPE inhibition above about 20%, passing the limit was not always enough; inconclusive = no clear call, values can overlap the other calls; tested in BHK-21 cells;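 also: 0% = median of neutral control wells and 100% = median of positive control wells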
# Active calls of the source: *; ? = inconclusive; nt = no result shown. Only some compounds are listed: those with a hit (about 2.8% of all), similar ones and a draw of the others.
SMILES,E-sel inducer,SIRT5 inh,DENV2 CPE rescue
CCc1cc2c(=O)[nH]c(COC)nc2s1,nt,-1,46*
CO[C@H]1CN(C)C(=O)c2cc(NC(=O)C3CC3)ccc2OC[C@H](C)N(CC2CCOCC2)C[C@H]1C,0,-1,5
COc1ccc(S(=O)(=O)N(C)C[C@@H]2OCCCC[C@H](C)Oc3ccc(NC(=O)Nc4ccc(F)cc4)cc3C(=O)N([C@@H](C)CO)C[C@H]2C)cc1,0,13,-2
CN(C)c1ccc2c(c1)[C@H]1C[C@H](CC(=O)NCc3ccccc3)O[C@@H](CO)[C@H]1O2,-1,-3,2
CC(C)[C@@H](C)NC(=O)N(C)C[C@H]1OCc2ccccc2-c2ccccc2C(=O)N([C@H](C)CO)C[C@@H]1C,-1,3,?
C[C@@H]1CN([C@@H](C)CO)C(=O)c2cc(NC(=O)CCCCCC(=O)Nc3ccccc3N)ccc2O[C@H]1CN(C)Cc1ccccc1,0,21*,15
O=C(C[C@@H]1C=C[C@H](NC(=O)c2cccnc2)[C@@H](CO)O1)NCc1ccc(Cl)c(Cl)c1,0,2,?
O=C(C1CCCCC1)N1CC2(C1)[C@@H](c1ccccc1)[C@H](CO)N2Cc1ccccc1F,0,-2,-9
CCCNC(=O)N1CC2(CCN(Cc3cccc(OC)c3)CC2)c2c([nH]c3cc(OC)ccc23)[C@@H]1CO,-1,nt,-4
CN(Cc1cn(Cc2ccccc2)nn1)C1CN(Cc2cn(Cc3ccccc3)nn2)S(=O)(=O)C1 (stereo unspecified),0,-1,-7
O=C1C=C(c2cc(F)ccc2F)C[C@@H](c2ccc(Cl)cc2)C1,0,-1,1
CCC(=O)N1CCCCN2[C@@H](CO)[C@H](c3ccc(C#Cc4cccnc4)cc3)[C@@H]2C1,0,0,1
CCC(C)NC(=O)CN1C(=O)c2cccc3cccc1c23 (stereo unspecified),nt,-2,-2
CO[C@@H]1CN(C)C(=O)c2cc(NC(=O)C3CC3)ccc2OC[C@H](C)N(Cc2cccnc2)C[C@H]1C,0,-3,5
Cc1ccc(OCCCCNC(C)c2ccccc2)c(C)c1 (stereo unspecified),nt,-1,29*
O=C(Cc1cccc2ccccc12)NN1C(=O)CSC1=S,5,13,4
C[C@@H]1CN([C@H](C)CO)C(=O)c2cc(NS(=O)(=O)c3ccccc3)ccc2O[C@H]1CN(C)C(=O)NC1CCCCC1,40*,3,-5
CCc1ccccc1C1C(=O)c2ccccc2C1=O,nt,10,-1
COc1ccccc1-c1ccc2c(c1)[C@@H]1[C@@H](CCN1S(=O)(=O)c1cccc(C)c1)[C@H](CO)N2,-1,8,-15
CCCNC(=O)N(C)C[C@H]1Oc2cc(C3=CCCC3)ccc2S(=O)(=O)N([C@H](C)CO)C[C@H]1C,0,4,30*
COc1ccc(S(=O)(=O)N(C)C[C@@H]2Oc3ncc(-c4ccncc4)cc3C(=O)N([C@@H](C)CO)C[C@@H]2C)cc1,1,-2,51*
C[C@@H]1CN([C@H](C)CO)C(=O)c2cccc(NC(=O)C3CCOCC3)c2O[C@H]1CN(C)Cc1ccc(Oc2ccccc2)cc1,-2,4,25*
CC(=O)N(C)C[C@H]1Oc2ncc(-c3cccc(C#N)c3)cc2C(=O)N([C@H](C)CO)C[C@H]1C,0,-3,-3
CCOC(=O)[C@H]1[C@H]2COc3cc(OC)ccc3[C@@H]2N2C(=O)CN(Cc3ccco3)C(=O)[C@@]12C,0,0,30*
CC1CCCC(NC(=O)COC(=O)c2ccccc2Sc2ccccc2C#N)C1C (stereo unspecified),nt,-1,57*
SMILES,E-sel inducer,SIRT5 inh,DENV2 CPE rescue
CC(C)C[C@@H]1NC(=O)[C@@H]2C[C@H](C(=O)O)[C@H](c3cccc(OCCO)c3)N2C1=O,nt,-1,3
Cc1noc(C)c1S(=O)(=O)Nc1ccc2c(c1)CC(=O)N([C@@H](C)CO)C[C@@H](C)[C@H](CN(C)S(=O)(=O)c1cn(C)cn1)O2,0,-3,4
COC(=O)[C@]12CCCCC=C1N(Cc1cccc3ccccc13)C(=O)[C@H](CC(=O)NCC13CC4CC(CC(C4)C1)C3)C2,0,5,47*
COc1ccc2c3c([nH]c2c1)[C@@H](CO)N(Cc1cccc(Cl)c1)CC31CCN(C(C)=O)CC1,0,nt,30*
CC[C@]12c3[nH]c4ccc(Cl)cc4c3CCN1C(=O)[C@@H](CC(=O)NCCC1=CCCCC1)C[C@@H]2C(=O)N1CCN(C(=O)C2CC2)CC1,0,18*,16
C/C=C/c1ccc([C@H]2[C@H]3CN(Cc4ccc(C(=O)OC)cc4)CC(=O)N3[C@H]2CO)cc1,0,1,2
